Calls of active or inactive are those of the source. No cut-off for these calls is given here.

A word on the pKa: it is the pH at which an ionisable group is half protonated. The low end stands for a group that gives up its proton readily, the high end for a group that holds its proton tightly. Broadly, the logP is a log measure of how a compound divides between an organic and an aqueous phase. Broadly, the EC50 is the concentration at which the effect is half-maximal.

The subject of one series is Lipid bilayer. Description: Immobilized artificial membrane partition coefficient, logK-IAMex of the compound by HPLC analysis.
Details: not given
Type of series: physicochemical. The procedure, abridged:
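Run on an IAM.PC.DD2 column. Mobile phase was 0.01 M PBS, or acetonitrile (40% to 25% v/v in 5% steps) in 0.01 M PBS, at pH 7.4. Dead time was taken with methanol. The 100% aqueous value was obtained by linear extrapolation from the acetonitrile runs. Mean of triplicates.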
Take `CC(C)(Cc1ccc(O)cc1)c1ccccc1`: the logK-IAMex is given as 2.73.

`C[P+](C)(Bc1ccc(O)cc1)c1ccccc1` displayed a logK-IAMex of 1.91.

The compound `C[P+](C)(C)Bc1cccc(O)c1` displayed a logK-IAMex of 0.81.

For `CC[P+](Bc1ccc(O)cc1)(CC)c1ccccc1`, the logK-IAMex is recorded as 2.46.

Compound `CC(C)(C)Cc1ccc(O)cc1` gave a logK-IAMex of 2.22.

`CC[P+](Bc1cccc(O)c1)(CC)CC` came in with a logK-IAMex of 1.59.

As for `CC[P+](Bc1cccc(O)c1)(CC)c1ccccc1`, the logK-IAMex was found to be 2.28.

As for `CC[P+](Bc1ccc(O)cc1)(CC)CC`, the logK-IAMex was 1.81.

With `C[P+](C)(Bc1cccc(O)c1)c1ccccc1`, the logK-IAMex was 1.71.

As for `C[Si](C)(Cc1ccc(O)cc1)c1ccccc1`, the logK-IAMex is reported as 3.05.

On to `C[Si](C)(C)Cc1ccc(O)cc1`, for which the logK-IAMex was 2.38.

Compound `C[P+](C)(C)Bc1ccc(O)cc1` displayed a logK-IAMex of 0.8.

System in the next series: not listed separately
Description: Dissociation constant, pKa of the compound by pH-metric method. The format is physicochemical. The settings on record: in the assay text read “pH-dependent UV absorbance method” for “pH-metric method”. The gist of the method:
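Determined from the change in absorbance at λmax in pH-dependent UV spectra, recorded in 20:80 (w/w) methanol–phosphate buffer over pH 6.0–12.0. Meter pH corrected as pH* = pH(recorded) − 0.01. Triplicate measurements.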
As for `CC(C)(Cc1ccc(O)cc1)c1ccccc1`, the pKa came to 10.7.

In turn, `C[P+](C)(Bc1ccc(O)cc1)c1ccccc1` returned a pKa of 11.2.

As to `C[P+](C)(C)Bc1cccc(O)c1`, the pKa came out at 11.3.

`CC[P+](Bc1ccc(O)cc1)(CC)c1ccccc1`: the pKa stood at 11.1.

In turn, `CC(C)(C)Cc1ccc(O)cc1` returned a pKa of 10.8.

With `CC[P+](Bc1cccc(O)c1)(CC)CC`, the pKa stood at 11.3.

As for `CC[P+](Bc1cccc(O)c1)(CC)c1ccccc1`, the pKa amounted to 11.3.

`CC[P+](Bc1ccc(O)cc1)(CC)CC` yielded a pKa of 11.

`C[P+](C)(Bc1cccc(O)c1)c1ccccc1` gave a pKa of 11.3.

`C[Si](C)(Cc1ccc(O)cc1)c1ccccc1` displayed a pKa of 10.9.

On to `C[Si](C)(C)Cc1ccc(O)cc1`, for which the pKa amounted to 10.7.

`C[P+](C)(C)Bc1ccc(O)cc1` yielded a pKa of 11.3.

System in a further series: not listed separately
Briefly: Aqueous stability of the compound in PBS assessed as compound remaining at pH 7.4 incubated for 3 hrs by HPLC analysis. Type of series: physicochemical. The conditions noted are these: read-out: Stability. The gist of the method:
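Test compound at 0.1 mM in acetonitrile/PBS (5:95 v/v), held 3 h at 37 °C. Analysed by reversed-phase C18 HPLC with the column at 37.0 °C and UV detection at the peak wavelength between 220 and 240 nm. Residual % = peak area at 3 h / peak area at t0 × 100. Mean of triplicate runs.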
Turning to `CC(C)(Cc1ccc(O)cc1)c1ccccc1`, the remaining at 3 h came to 99%.

For the compound `C[P+](C)(Bc1ccc(O)cc1)c1ccccc1`, the remaining at 3 h was determined as 94.5%.

As to `C[P+](C)(C)Bc1cccc(O)c1`, the remaining at 3 h stood at 100%.

`CC[P+](Bc1ccc(O)cc1)(CC)c1ccccc1`: the remaining at 3 h was found to be 97.6%.

As for `CC(C)(C)Cc1ccc(O)cc1`, the remaining at 3 h was 92.5%.

On to `CC[P+](Bc1cccc(O)c1)(CC)CC`, for which the remaining at 3 h stood at 99.7%.

Turning to `CC[P+](Bc1cccc(O)c1)(CC)c1ccccc1`, the remaining at 3 h is 100%.

As to `CC[P+](Bc1ccc(O)cc1)(CC)CC`, the remaining at 3 h was 99.3%.

Consider `C[P+](C)(Bc1cccc(O)c1)c1ccccc1`, for which the remaining at 3 h was determined as 99%.

For `C[Si](C)(Cc1ccc(O)cc1)c1ccccc1`, the remaining at 3 h came to 96.2%.

Take `C[Si](C)(C)Cc1ccc(O)cc1`: the remaining at 3 h came to 89.9%.

As to `C[P+](C)(C)Bc1ccc(O)cc1`, the remaining at 3 h was 99.9%.

System in the next series: not listed separately
Description: 1-Octanol/water partition coefficient, logP of the compound by HPLC analysis. The format is physicochemical.
Details: not given
As for `CC(C)(Cc1ccc(O)cc1)c1ccccc1`, the logP was determined as 5.26.

`C[P+](C)(Bc1ccc(O)cc1)c1ccccc1` registered a logP of 3.18.

With `C[P+](C)(C)Bc1cccc(O)c1`, the logP turned out to be 2.55.

`Oc1ccc(B[P+](C2CCCC2)(C2CCCC2)C2CCCC2)cc1` returned a logP of 6.23.

Compound `CCCC[P+](Bc1cccc(O)c1)(CCCC)CCCC` registered a logP of 6.43.

`CC[P+](Bc1ccc(O)cc1)(CC)c1ccccc1` came in with a logP of 4.11.

`CCCC[P+](Bc1ccc(O)cc1)(CCCC)CCCC` came in with a logP of 6.32.

On to `CC(C)(C)Cc1ccc(O)cc1`, for which the logP is 4.36.

For the compound `CC(C)[P+](Bc1cccc(O)c1)(c1ccccc1)C(C)C`, the log partition coefficient (logP) was determined as 4.93.

In turn, `CC(C)[P+](Bc1ccc(O)cc1)(c1ccccc1)C(C)C` gave a logP of 4.79.

`Oc1ccc(B[P+](C2CC2)(C2CC2)C2CC2)cc1` showed a logP of 3.8.

As for `CC[P+](Bc1cccc(O)c1)(CC)CC`, the logP worked out at 3.47.

Turning to `CC[P+](Bc1cccc(O)c1)(CC)c1ccccc1`, the logP is 4.19.

`Oc1ccc(B[P+](C2CCCCC2)(C2CCCCC2)C2CCCCC2)cc1` gave a logP of 7.22.

The compound `CC[P+](Bc1ccc(O)cc1)(CC)CC` gave a logP of 3.28.

`C[P+](C)(Bc1cccc(O)c1)c1ccccc1` returned a logP of 3.27.

For the compound `CC(C)[P+](Bc1ccc(O)cc1)(C(C)C)C(C)C`, the logP stood at 4.56.

As for `C[Si](C)(Cc1ccc(O)cc1)c1ccccc1`, the logP is 5.74.

Take `C[Si](C)(C)Cc1ccc(O)cc1`: the logP came to 4.91.

`C[P+](C)(C)Bc1ccc(O)cc1` gave a logP of 2.44.

A further series deals with T1, Estrogen receptor (Homo sapiens) (UniProt P03372).
T1 sequence (whole entry): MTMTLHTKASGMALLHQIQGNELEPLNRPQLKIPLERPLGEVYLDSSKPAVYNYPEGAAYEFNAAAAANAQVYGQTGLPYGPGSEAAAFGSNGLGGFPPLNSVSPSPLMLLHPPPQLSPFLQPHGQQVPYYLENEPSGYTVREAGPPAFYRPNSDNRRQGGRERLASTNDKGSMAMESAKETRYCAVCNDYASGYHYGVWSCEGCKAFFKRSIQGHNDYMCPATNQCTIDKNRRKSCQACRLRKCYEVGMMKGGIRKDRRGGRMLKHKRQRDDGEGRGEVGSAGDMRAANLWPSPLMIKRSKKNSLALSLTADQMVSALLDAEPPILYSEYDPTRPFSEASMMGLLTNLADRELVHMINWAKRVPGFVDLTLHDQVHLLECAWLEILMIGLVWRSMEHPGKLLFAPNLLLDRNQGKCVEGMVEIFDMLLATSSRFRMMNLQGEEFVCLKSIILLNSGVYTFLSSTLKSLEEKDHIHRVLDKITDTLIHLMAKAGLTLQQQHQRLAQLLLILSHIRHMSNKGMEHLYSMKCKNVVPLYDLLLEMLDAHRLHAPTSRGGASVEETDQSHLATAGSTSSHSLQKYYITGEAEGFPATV
Description: (§1) Agonist activity at human ERalpha expressed in HEK293 cells assessed as increase in […] activity incubated for 24 hrs by luciferase based microplate reader assay. Type of series: cell-based.
Details: not given
Take `C[P+](C)(Bc1ccc(O)cc1)c1ccccc1`: the result was inactive.

Take `C[P+](C)(C)Bc1cccc(O)c1`: the result was inactive.

Consider `Oc1ccc(B[P+](C2CCCC2)(C2CCCC2)C2CCCC2)cc1`, for which the outcome was inactive.

For `CCCC[P+](Bc1cccc(O)c1)(CCCC)CCCC`, the result was inactive.

For the compound `CC[P+](Bc1ccc(O)cc1)(CC)c1ccccc1`, the result was inactive.

With `CCCC[P+](Bc1ccc(O)cc1)(CCCC)CCCC`, the result was inactive.

As to `Oc1ccc(B[P+](C2CCCCC2)(C2CCCCC2)C2CCCCC2)cc1`, the outcome was inactive.

In the case of `C[P+](C)(C)Bc1ccc(O)cc1`, the result was inactive.

Another series deals with T2, Estrogen receptor (Homo sapiens, UniProt P03372).
T2 sequence (P03372 whole entry): T1 sequence (whole entry)
Described as §1. Type of series: cell-based.
Details: not given
As for `CC(C)[P+](Bc1cccc(O)c1)(c1ccccc1)C(C)C`, the EC50 was determined as 3.45 µM.

With `CC(C)[P+](Bc1ccc(O)cc1)(c1ccccc1)C(C)C`, the EC50 is greater than 10 µM.

As for `Oc1ccc(B[P+](C2CC2)(C2CC2)C2CC2)cc1`, the EC50 is 2.68 µM.

On to `CC[P+](Bc1cccc(O)c1)(CC)CC`, for which the EC50 is greater than 10 µM.

As to `CC[P+](Bc1cccc(O)c1)(CC)c1ccccc1`, the EC50 is 4.09 µM.

For `C[P+](C)(Bc1cccc(O)c1)c1ccccc1`, the EC50 was greater than 10 µM.

With `C[Si](C)(C)Cc1ccc(O)cc1`, the EC50 came out at 1.41 µM.

Values taken from ChEMBL document CHEMBL5357039, “Physicochemical characterization of B-hydroxyphenyl phosphine borane derivatives and their evaluation as nuclear estrogen receptor ligands” (RSC Med Chem, 2024).
